The nature of data set [1]: Drug metabolism in Sprague-Dawley rat cecal contents assessed as accumulation of colonic bacteria-mediated final reduction product level at 2 mM. Type of data set: ADME. To be noted: 2000 µM. An outline of the steps: (§1)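 The reduction was followed by reversed-phase HPLC with photodiode-array detection on a C18 column at 30 °C and 1 mL/min. Elution used a gradient of methanol against 50 mM potassium phosphate buffer, pH 6.8, containing 0.1% tetrabutylammonium hydroxide.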

A short description of data set [2]: Drug metabolism in Sprague-Dawley rat cecal contents assessed as colonic bacteria-mediated rate for final reduction product formation relative to sulfasalazine reduction rate. Type of data set: ADME. A digest of the protocol:
as §1

On to `O=C(O)c1cc([N+](=O)[O-])ccc1O`, for which, in data set [1], the Drug metabolism result is on record as “Active”. Also, the Ratio in data set [2] was found to be 0.45. In the case of `CN(C)c1ccc([N+](=O)[O-])cc1C(=O)O`, the Ratio in data set [2] is listed as 0.724. For `O=C(O)c1cc(/N=N/c2ccc(O)c(C(=O)O)c2)ccc1O` [OLSALAZINE], the Drug metabolism entry in data set [1] is listed as “Active”. As for `Cc1ccc([N+](=O)[O-])cc1C(=O)O`, the Ratio in data set [2] turned out to be 0.603. On to `O=C(O)c1cc(SSc2ccc(O)c(C(=O)O)c2)ccc1O`, for which the Drug metabolism entry in data set [1] is on record as “Active”. In the case of `O=C(O)c1cc(C(=O)O)cc([N+](=O)[O-])c1`, in data set [2], the Ratio is given as 0.128.

Regarding `O=C(O)c1cc([N+](=O)[O-])ccc1Cl`, in data set [2], the Ratio came out at 1.013. For `O=C(O)c1ccc([N+](=O)[O-])cc1C(=O)O`, the Ratio in data set [2] was found to be 0.113.

As for `O=C(O)c1cc([N+](=O)[O-])cc(C(F)(F)F)c1`, the Ratio in data set [2] was determined as 1.222.

Take `O=C(O)c1cccc([N+](=O)[O-])c1`: the Ratio in data set [2] is given as 0.759.
